In ChEMBL document CHEMBL1139231 (J Med Chem, 2007):
Activity calls are given as the source filed them. The calls are words filed in the database; no cut-off is given here.

biological target: T1, Sodium-dependent serotonin transporter (Homo sapiens, UniProt P31645); experiment: Inhibition of [3H]5-HT uptake into human SERT expressing HEK293 cells; assay type: cell-based
How it was run: (§1)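 Intact HEK293 cells stably expressing human SERT or DAT, scraped and triturated, preincubated with drug 10 min at 25 °C in Krebs-HEPES pH 7.4; [3H]5-HT or [3H]DA (20 nM final) added for 10 min; filtration, scintillation counting. Nonspecific: 5 µM imipramine (SERT) or 5 µM mazindol (DAT). Triplicate points, ≥3 experiments.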

T1 sequence (P31645 whole entry): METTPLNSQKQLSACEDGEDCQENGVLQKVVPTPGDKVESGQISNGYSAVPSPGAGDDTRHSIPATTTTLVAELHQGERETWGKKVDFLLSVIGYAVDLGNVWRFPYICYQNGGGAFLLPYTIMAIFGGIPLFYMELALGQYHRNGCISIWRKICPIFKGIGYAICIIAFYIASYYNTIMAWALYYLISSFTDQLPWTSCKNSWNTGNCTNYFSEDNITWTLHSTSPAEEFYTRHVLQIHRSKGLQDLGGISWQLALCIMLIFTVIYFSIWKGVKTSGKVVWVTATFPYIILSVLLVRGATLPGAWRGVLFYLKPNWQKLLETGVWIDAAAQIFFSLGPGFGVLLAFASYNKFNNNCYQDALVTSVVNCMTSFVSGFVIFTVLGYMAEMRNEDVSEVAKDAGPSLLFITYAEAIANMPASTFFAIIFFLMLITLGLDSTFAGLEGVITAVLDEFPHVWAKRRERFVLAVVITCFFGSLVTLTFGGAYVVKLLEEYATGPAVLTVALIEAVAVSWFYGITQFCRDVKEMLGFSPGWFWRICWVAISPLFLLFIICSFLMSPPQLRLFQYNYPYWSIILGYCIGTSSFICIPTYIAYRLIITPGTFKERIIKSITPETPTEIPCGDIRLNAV

Row | Compound | IC50 [µM]
1 | COc1ccc(C(CC(C)C)C2CCCCN2)cc1 (stereo in doubt; form 2) | 1.2
2 | CC(C)CC(c1ccc(Cl)c(Cl)c1)C1CCCCN1 (stereo in doubt; form 2) | 0.29
3 | COC(=O)C(c1ccc(Cl)cc1)C1CCCCN1 (stereo in doubt; form 2) | > 10000
4 | CC(c1ccc(Cl)cc1)C1CCCCN1 (stereo in doubt; form 2) | 4.7
5 | CCC(CC)C(c1ccc(Cl)cc1)C1CCCCN1 (stereo in doubt; form 2) | > 9.6
6 | CC(C)CC(c1cccc(Cl)c1)C1CCCCN1 (stereo in doubt; form 2) | 0.87
7 | CCCC(c1ccc(Cl)c(Cl)c1)C1CCCCN1 (stereo in doubt; form 2) | 0.18
8 | CCCCCC(c1ccc(Cl)cc1)C1CCCCN1 (stereo in doubt; form 2) | 1.7
9 | CC(C)CCC(c1ccc(Cl)cc1)C1CCCCN1 (stereo in doubt; form 2) | > 8.3
10 | CCCCC(c1ccc(Cl)c(Cl)c1)C1CCCCN1 (stereo in doubt; form 2) | 0.55
11 | Clc1ccc(C(CCCc2ccccc2)C2CCCCN2)cc1 (stereo in doubt; form 2) | 1.2
12 | COC(=O)C(c1ccccc1)C1CCCCN1 (stereo unspecified) [METHYLPHENIDATE] | 5.1

biological target: T2, Sodium-dependent dopamine transporter (Homo sapiens, UniProt Q01959); experiment: Displacement of [125I]RTI-55 from human DAT expressing HEK293 cells; assay type: cell-based
T2 sequence (Q01959 whole entry): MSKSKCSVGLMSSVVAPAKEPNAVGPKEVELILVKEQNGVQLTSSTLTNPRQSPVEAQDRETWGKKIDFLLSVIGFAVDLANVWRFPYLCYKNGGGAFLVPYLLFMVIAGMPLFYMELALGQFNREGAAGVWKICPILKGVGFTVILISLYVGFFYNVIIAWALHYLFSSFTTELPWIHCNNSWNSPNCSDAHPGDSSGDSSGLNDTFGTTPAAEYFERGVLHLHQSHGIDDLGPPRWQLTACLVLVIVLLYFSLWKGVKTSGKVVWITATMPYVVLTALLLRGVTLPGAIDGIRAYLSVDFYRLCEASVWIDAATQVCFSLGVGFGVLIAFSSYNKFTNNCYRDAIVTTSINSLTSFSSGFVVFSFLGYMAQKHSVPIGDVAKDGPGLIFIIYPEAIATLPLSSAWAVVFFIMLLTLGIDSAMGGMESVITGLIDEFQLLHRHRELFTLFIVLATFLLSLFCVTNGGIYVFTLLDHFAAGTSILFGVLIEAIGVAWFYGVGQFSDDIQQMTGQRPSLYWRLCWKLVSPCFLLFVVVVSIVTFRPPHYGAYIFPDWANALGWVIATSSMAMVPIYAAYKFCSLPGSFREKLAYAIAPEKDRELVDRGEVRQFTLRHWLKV

Row | Compound | Ki [µM]
13 | CC(C)CC(c1ccc(C(C)C)cc1)C1CCCCN1 (stereo unspecified) | > 6.5
14 | COc1ccc(C(CC(C)C)C2CCCCN2)cc1 (stereo in doubt; form 2) | 0.77
15 | CC(C)CC(c1ccc(Cl)c(Cl)c1)C1CCCCN1 (stereo in doubt; form 2) | 0.031
16 | CC(c1ccc(Cl)cc1)C1CCCCN1 (stereo in doubt; form 2) | > 3.9
17 | CCC(CC)C(c1ccc(Cl)cc1)C1CCCCN1 (stereo in doubt; form 2) | > 5.7
18 | CC(C)CC(c1cccc(Cl)c1)C1CCCCN1 (stereo in doubt; form 2) | 0.14
19 | CCCC(c1ccc(Cl)c(Cl)c1)C1CCCCN1 (stereo in doubt; form 2) | 0.043
20 | CCCCCC(c1ccc(Cl)cc1)C1CCCCN1 (stereo in doubt; form 2) | 0.87
21 | CC(C)CC(c1ccc(Cl)cc1)C1CCCCN1 (stereo in doubt; form 2) | 0.17
22 | CC(C)CCC(c1ccc(Cl)cc1)C1CCCCN1 (stereo in doubt; form 2) | 0.51
23 | CCCCC(c1ccc(Cl)c(Cl)c1)C1CCCCN1 (stereo in doubt; form 2) | 0.029
24 | Clc1ccc(C(CCCc2ccccc2)C2CCCCN2)cc1 (stereo in doubt; form 2) | 2.9

system: Mus musculus; experiment: Effect on locomotor activity in Swiss-Webster mouse at 30 mg/kg; assay type: functional, organism-based; parameters: dose 30 mg/kg
How it was run: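 Nonhabituated male Swiss-Webster mice (Hsd:ND4, 2-3 months), groups of eight, dosed ip (vehicle deionized water) immediately before testing; horizontal photobeam interruptions counted per 10 min over 8 h, one mouse per chamber, starting 2 h after lights on; compared with vehicle, p < 0.05.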

Row | Compound | Activity
25 | CC(C)CC(c1ccc(Cl)cc1)C1CCCCN1 (stereo in doubt; form 1) | Active

biological target: T3, Sodium-dependent noradrenaline transporter (Homo sapiens, UniProt P23975); experiment: Displacement of [125I]RTI-55 from human NET expressing HEK293 cells; assay type: cell-based
T3 sequence (P23975 whole entry): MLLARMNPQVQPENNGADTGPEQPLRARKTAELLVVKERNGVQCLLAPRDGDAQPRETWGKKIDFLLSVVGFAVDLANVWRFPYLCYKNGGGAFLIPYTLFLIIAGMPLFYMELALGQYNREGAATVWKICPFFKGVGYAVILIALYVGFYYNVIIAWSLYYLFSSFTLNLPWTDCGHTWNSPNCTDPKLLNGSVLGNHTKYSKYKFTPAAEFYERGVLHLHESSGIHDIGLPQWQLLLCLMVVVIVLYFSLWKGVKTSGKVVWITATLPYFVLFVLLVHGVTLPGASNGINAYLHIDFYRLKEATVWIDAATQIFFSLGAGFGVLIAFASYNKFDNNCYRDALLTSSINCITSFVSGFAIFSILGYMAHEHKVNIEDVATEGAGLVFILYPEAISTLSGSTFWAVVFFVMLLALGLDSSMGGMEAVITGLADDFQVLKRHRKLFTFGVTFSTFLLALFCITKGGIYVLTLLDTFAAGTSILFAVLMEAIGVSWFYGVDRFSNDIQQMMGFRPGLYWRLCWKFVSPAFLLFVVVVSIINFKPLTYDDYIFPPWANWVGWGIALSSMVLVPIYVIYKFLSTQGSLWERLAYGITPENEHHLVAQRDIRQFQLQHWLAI

Row | Compound | Ki [µM]
26 | CC(C)C(c1ccc(Cl)cc1)C1CCCCN1 (stereo unspecified) | > 10000
27 | COc1ccc(C(CC(C)C)C2CCCCN2)cc1 (stereo in doubt; form 2) | 16
28 | CC(C)CC(c1ccc(Cl)c(Cl)c1)C1CCCCN1 (stereo in doubt; form 2) | 0.12
29 | COC(=O)C(c1ccc(Cl)cc1)C1CCCCN1 (stereo in doubt; form 2) | > 6.1
30 | CC(c1ccc(Cl)cc1)C1CCCCN1 (stereo in doubt; form 2) | > 6.3
31 | CCC(CC)C(c1ccc(Cl)cc1)C1CCCCN1 (stereo in doubt; form 2) | 4.3
32 | CC(C)CC(c1cccc(Cl)c1)C1CCCCN1 (stereo in doubt; form 2) | 0.34
33 | CCCC(c1ccc(Cl)c(Cl)c1)C1CCCCN1 (stereo in doubt; form 2) | 0.03
34 | CCCCCC(c1ccc(Cl)cc1)C1CCCCN1 (stereo in doubt; form 2) | 1.5
35 | CC(C)CC(c1ccc(Cl)cc1)C1CCCCN1 (stereo in doubt; form 2) | 4.5
36 | CC(C)CCC(c1ccc(Cl)cc1)C1CCCCN1 (stereo in doubt; form 2) | 12
37 | CCCCC(c1ccc(Cl)c(Cl)c1)C1CCCCN1 (stereo in doubt; form 2) | 0.031
38 | Clc1ccc(C(CCCc2ccccc2)C2CCCCN2)cc1 (stereo in doubt; form 2) | 1.5
39 | COC(=O)C(c1ccccc1)C1CCCCN1 (stereo unspecified) [METHYLPHENIDATE] | 0.66

biological target: T3, Sodium-dependent noradrenaline transporter; experiment: Inhibition of [3H]NE uptake into human NET expressing HEK293 cells; assay type: cell-based

Row | Compound | IC50 [µM]
40 | CC(C)CC(c1ccc(C(C)C)cc1)C1CCCCN1 (stereo unspecified) | > 8.7
41 | Clc1ccc(C(Cc2ccccc2)C2CCCCN2)cc1 (stereo unspecified) | > 8.8
42 | CC(C)CC(c1ccc(Cl)c(Cl)c1)C1CCCCN1C (stereo unspecified) | 0.028
43 | COc1ccc(C(CC(C)C)C2CCCCN2)cc1 (stereo in doubt; form 2) | 1.6
44 | CC(C)CC(c1ccc(Cl)c(Cl)c1)C1CCCCN1 (stereo in doubt; form 2) | 0.019
45 | CC(c1ccc(Cl)cc1)C1CCCCN1 (stereo in doubt; form 2) | 3.2
46 | CCC(CC)C(c1ccc(Cl)cc1)C1CCCCN1 (stereo in doubt; form 2) | 3.8
47 | CC(C)CC(c1cccc(Cl)c1)C1CCCCN1 (stereo in doubt; form 2) | 0.073
48 | CCCC(c1ccc(Cl)c(Cl)c1)C1CCCCN1 (stereo in doubt; form 2) | 0.047
49 | CCCCCC(c1ccc(Cl)cc1)C1CCCCN1 (stereo in doubt; form 2) | 0.86
50 | CC(C)CC(c1ccc(Cl)cc1)C1CCCCN1 (stereo in doubt; form 2) | 0.75
51 | CC(C)CCC(c1ccc(Cl)cc1)C1CCCCN1 (stereo in doubt; form 2) | 3
52 | CCCCC(c1ccc(Cl)c(Cl)c1)C1CCCCN1 (stereo in doubt; form 2) | 0.063
53 | Clc1ccc(C(CCCc2ccccc2)C2CCCCN2)cc1 (stereo in doubt; form 2) | 1.7
54 | COC(=O)C(c1ccccc1)C1CCCCN1 (stereo unspecified) [METHYLPHENIDATE] | 0.061

biological target: T2, Sodium-dependent dopamine transporter; experiment: Inhibition of [3H]DA uptake at human DAT expressing HEK293 cells; assay type: cell-based; how it was run: as §1

Row | Compound | IC50 [µM]
55 | CC(C)CC(c1ccc(C(C)C)cc1)C1CCCCN1 (stereo unspecified) | > 9.1
56 | COc1ccc(C(CC(C)C)C2CCCCN2)cc1 (stereo in doubt; form 2) | 0.4
57 | CC(C)CC(c1ccc(Cl)c(Cl)c1)C1CCCCN1 (stereo in doubt; form 2) | 0.013
58 | CC(c1ccc(Cl)cc1)C1CCCCN1 (stereo in doubt; form 2) | 1.5
59 | CCC(CC)C(c1ccc(Cl)cc1)C1CCCCN1 (stereo in doubt; form 2) | 1.2
60 | CC(C)CC(c1cccc(Cl)c1)C1CCCCN1 (stereo in doubt; form 2) | 0.088
61 | CCCC(c1ccc(Cl)c(Cl)c1)C1CCCCN1 (stereo in doubt; form 2) | 0.088
62 | CCCCCC(c1ccc(Cl)cc1)C1CCCCN1 (stereo in doubt; form 2) | 0.65
63 | CC(C)CC(c1ccc(Cl)cc1)C1CCCCN1 (stereo in doubt; form 2) | 0.38
64 | CC(C)CCC(c1ccc(Cl)cc1)C1CCCCN1 (stereo in doubt; form 2) | 0.68
65 | CCCCC(c1ccc(Cl)c(Cl)c1)C1CCCCN1 (stereo in doubt; form 2) | 0.067
66 | Clc1ccc(C(CCCc2ccccc2)C2CCCCN2)cc1 (stereo in doubt; form 2) | 1.4

biological target: T1, Sodium-dependent serotonin transporter; experiment: Displacement of [125I]RTI-55 from human SERT expressing HEK293 cells; assay type: cell-based
How it was run: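 Membranes from HEK293 cells stably expressing human DAT or SERT (lysed in hypotonic HEPES/EDTA, pelleted, resuspended in 0.32 M sucrose) preincubated with drug 10 min at rt, then [125I]RTI-55 added; 90 min rt in dark; filtration, scintillation counting. Krebs-HEPES buffer pH 7.4. Nonspecific: 5 µM mazindol (DAT) or 5 µM imipramine (SERT). Duplicate points, ≥3 experiments.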

Row | Compound | Ki [µM]
67 | CC(C)C(c1ccc(Cl)cc1)C1CCCCN1 (stereo unspecified) | > 10000
68 | COc1ccc(C(CC(C)C)C2CCCCN2)cc1 (stereo in doubt; form 2) | 0.95
69 | CC(C)CC(c1ccc(Cl)c(Cl)c1)C1CCCCN1 (stereo in doubt; form 2) | 0.45
70 | CC(c1ccc(Cl)cc1)C1CCCCN1 (stereo in doubt; form 2) | > 9.1
71 | CCC(CC)C(c1ccc(Cl)cc1)C1CCCCN1 (stereo in doubt; form 2) | 4.8
72 | CCCC(c1ccc(Cl)c(Cl)c1)C1CCCCN1 (stereo in doubt; form 2) | 0.45
73 | CCCCCC(c1ccc(Cl)cc1)C1CCCCN1 (stereo in doubt; form 2) | 3.6
74 | CC(C)CCC(c1ccc(Cl)cc1)C1CCCCN1 (stereo in doubt; form 2) | 6.7
75 | CCCCC(c1ccc(Cl)c(Cl)c1)C1CCCCN1 (stereo in doubt; form 2) | 1.1
76 | Clc1ccc(C(CCCc2ccccc2)C2CCCCN2)cc1 (stereo in doubt; form 2) | 1.5
